Bounds are passed on as bounds.

The subject of data set [1] is HepG2. Put plainly: Cytotoxicity against adriamycin-resistant human HepG2 cells assessed as inhibition of cell proliferation after 48 hrs by MTT assay. The format is functional, cell-based. The conditions noted are these: HepG2, 48 h. The method, boiled down: (§1)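 Seeded at 5 × 10^3 cells/well with graded compound levels, DMSO as negative control, 48 h. MTT added for 4 h, formazan dissolved in DMSO, OD read at 570 nm (reference 630 nm). IC50 by nonlinear regression; triplicate samples.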
For orientation: Formazan colour is commonly taken as a measure of viable cells.

The test system of data set [2] is NCI/ADR-RES. Description: Intrinsic cytotoxicity against human MCF7/ADR cells assessed as inhibition of cell proliferation after 48 hrs by MTT assay. The format is cell-based. The method, boiled down:
as §1

The target of data set [3] is T1, ATP-dependent translocase ABCB1 (Homo sapiens, UniProt P08183). Put plainly: Inhibition of P-gp mediated efflux in adriamycin-resistant human HepG2 cells assessed as intracellular rhodamine-123 accumulation at 10 uM incubated in dark condition for 90 mins by flow cytometry relative to control. The format is cell-based. The method, boiled down: (§2)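 HepG2/ADR cells seeded at 5 × 10^5/well and given compound plus 10 μM Rho123 in the dark at 37 °C for 90 min. Cells washed twice in ice-cold PBS, resuspended in PBS, read by flow cytometry in FL1 (Em 525 nm). Fold of control = (treated fluorescence − background)/(Rho123-only fluorescence − background).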

Data set [4] deals with T1, ATP-dependent translocase ABCB1. Put plainly: Inhibition of P-gp mediated efflux in adriamycin-resistant human HepG2 cells assessed as intracellular rhodamine-123 accumulation at 1 uM incubated in dark condition for 90 mins by flow cytometry. It counts as cell-based. The method, boiled down:
as §2
Background: Flow cytometry measures light scatter and fluorescence of single cells or particles in a stream.

Data set [5] can be described thus: Cytotoxicity against HLF cells assessed as inhibition of cell proliferation after 48 hrs by MTT assay. The format is cell-based. The conditions noted are these: Homo sapiens. The method, boiled down:
as §1

Data set [6] has as its target T1, ATP-dependent translocase ABCB1. Put plainly: Inhibition of P-gp mediated efflux in adriamycin-resistant human HepG2 cells assessed as intracellular rhodamine-123 accumulation at 2 uM incubated in dark condition for 90 mins by flow cytometry relative to control. The format is cell-based. Put shortly: as §2
Data set [7] shares this target. Put plainly: Inhibition of P-gp mediated efflux in adriamycin-resistant human HepG2 cells assessed as intracellular rhodamine-123 accumulation at 0.125 uM incubated in dark condition for 90 mins by flow cytometry relative to control. The format is cell-based. Put shortly: as §2
The target is the same in data set [8]. Put plainly: Inhibition of P-gp mediated efflux in adriamycin-resistant human HepG2 cells assessed as intracellular rhodamine-123 accumulation at 0.125 to 10 uM incubated in dark condition for 90 mins by flow cytometry. The format is cell-based. The method, boiled down:
as §2

T1 sequence (P08183 whole entry): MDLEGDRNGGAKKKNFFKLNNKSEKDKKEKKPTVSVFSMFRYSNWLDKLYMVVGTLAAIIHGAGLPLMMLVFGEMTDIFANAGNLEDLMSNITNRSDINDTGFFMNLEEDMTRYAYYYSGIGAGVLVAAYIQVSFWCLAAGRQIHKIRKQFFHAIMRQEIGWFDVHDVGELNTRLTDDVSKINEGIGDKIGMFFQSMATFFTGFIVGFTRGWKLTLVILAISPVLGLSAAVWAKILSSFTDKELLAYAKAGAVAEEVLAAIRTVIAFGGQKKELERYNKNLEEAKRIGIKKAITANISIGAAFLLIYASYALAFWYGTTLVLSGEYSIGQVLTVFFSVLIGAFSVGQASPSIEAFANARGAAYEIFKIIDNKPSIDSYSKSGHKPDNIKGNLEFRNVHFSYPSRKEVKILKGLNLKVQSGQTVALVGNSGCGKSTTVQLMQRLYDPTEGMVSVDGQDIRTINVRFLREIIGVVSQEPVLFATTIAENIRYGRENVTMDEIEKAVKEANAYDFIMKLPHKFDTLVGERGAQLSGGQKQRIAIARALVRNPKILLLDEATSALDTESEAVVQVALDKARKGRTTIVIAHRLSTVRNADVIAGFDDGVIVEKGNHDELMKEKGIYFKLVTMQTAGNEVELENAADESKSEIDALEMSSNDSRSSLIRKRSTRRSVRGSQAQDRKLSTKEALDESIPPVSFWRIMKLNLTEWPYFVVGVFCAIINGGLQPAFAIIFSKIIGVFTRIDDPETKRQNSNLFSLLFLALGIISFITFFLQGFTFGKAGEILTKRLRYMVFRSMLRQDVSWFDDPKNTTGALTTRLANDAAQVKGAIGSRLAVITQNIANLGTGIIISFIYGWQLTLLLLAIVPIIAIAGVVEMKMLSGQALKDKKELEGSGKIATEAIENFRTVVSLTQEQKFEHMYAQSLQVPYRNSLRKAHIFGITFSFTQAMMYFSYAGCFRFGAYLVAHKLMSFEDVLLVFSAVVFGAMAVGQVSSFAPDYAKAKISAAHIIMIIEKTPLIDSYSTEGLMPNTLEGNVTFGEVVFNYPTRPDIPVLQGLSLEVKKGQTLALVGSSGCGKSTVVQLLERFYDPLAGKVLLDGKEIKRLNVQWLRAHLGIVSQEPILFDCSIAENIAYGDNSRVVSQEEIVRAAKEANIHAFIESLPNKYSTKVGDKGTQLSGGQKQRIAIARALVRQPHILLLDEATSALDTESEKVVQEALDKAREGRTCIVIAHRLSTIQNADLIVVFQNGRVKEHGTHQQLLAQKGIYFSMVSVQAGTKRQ

As usually defined, the IC50 is the concentration needed to halve the response being measured. As to `CC(=O)O[C@@H]1C[C@@H](OC(=O)c2ccccc2)/C(C)=C/[C@H]2[C@@H](OC(=O)c3ccccc3)[C@@H](C)[C@H](OC(=O)c3ccc(Br)cc3)[C@]2(OC(C)=O)[C@H](O)[C@](C)(O)/C=C/C1(C)C`, the IC50 in data set [1] was 81.3 µM; in data set [2], > 150 µM. In addition, the INH result in data set [3] is “Active”.
For `CC(=O)O[C@@H]1[C@@H](OC(C)=O)C(=O)/C(C)=C/[C@H]2[C@@H](OC(=O)c3ccccc3)[C@@H](C)[C@H](OC(C)=O)[C@]2(OC(C)=O)[C@H](OC(C)=O)/C(C)=C/CC1(C)C`, the INH result in data set [3] was “Active”.
Turning to `CC(=O)O[C@@H]1C[C@@H](OC(=O)c2ccccc2)/C(C)=C/[C@H]2[C@@H](OC(=O)c3ccccc3)[C@@H](C)[C@H](OC(=O)c3ccco3)[C@]2(OC(C)=O)[C@H](O)[C@](C)(O)/C=C/C1(C)C`, the IC50 in data set [1] and in data set [2] was > 150 µM in each case. For the same compound, in data set [3], the INH entry was “Active”.
On to `CC(=O)O/C1=C(\C)[C@H]2O[C@](C)([C@@H](OC(C)=O)[C@]3(OC(C)=O)[C@@H]2[C@@H](OC(=O)c2ccccc2)[C@@H](C)[C@@H]3OC(C)=O)[C@H]2O[C@@H]2C(C)(C)[C@H](OC(C)=O)[C@H]1OC(C)=O`, for which the IC50 in data set [1] was 130 µM; in data set [2], 55.6 µM. Besides, the FC in data set [3] stood at 3.65. Moreover, the INH entry in data set [4] was “Active”.
Regarding `CC(=O)O[C@@H]1C[C@@H](OC(=O)c2ccccc2)/C(C)=C/[C@H]2[C@@H](OC(=O)c3ccccc3)[C@@H](C)[C@H](OS(=O)(=O)c3ccc(C)cc3)[C@]2(OC(C)=O)[C@H](O)[C@](C)(O)/C=C/C1(C)C`, the 50% inhibitory concentration (IC50) was > 150 µM in data set [1], > 100 µM in data set [5] and > 150 µM in data set [2]. The INH result in data set [3] is “Active”.
Turning to `CC(=O)O[C@@H]1C[C@@H](OC(=O)c2ccccc2)/C(C)=C/[C@H]2[C@@H](OC(=O)c3ccccc3)[C@@H](C)[C@H](O)[C@]2(OC(C)=O)[C@H](O)[C@](C)(O)/C=C/C1(C)C`, the concentration for half-maximal inhibition (IC50) in data set [1] and in data set [2] was > 150 µM each time. The FC in data set [6] was found to be 2.8; in data set [7], 1.32. Besides, the INH entry in data set [3] and in data set [4] was “Active” in each case.
Regarding `CC(=O)O[C@@H]1C[C@@H](OC(=O)c2ccccc2)/C(C)=C/[C@H]2[C@@H](OC(=O)c3ccccc3)[C@@H](C)[C@H](O)[C@]2(O)[C@H](O)[C@](C)(O)/C=C/C1(C)C`, the INH entry in data set [3] is “Active”.
As to `CC(=O)O[C@@H]1[C@@H](O)C(=O)/C(C)=C/C2=C[C@@H](C)[C@H](O)[C@]2(OC(C)=O)[C@H](O)/C(C)=C/CC1(C)C`, the INH entry in data set [8] is “Not Active”.
For the compound `C/C1=C\[C@H]2[C@@H](O)[C@@H](C)[C@H](O)[C@]2(O)[C@H](O)[C@](C)(O)/C=C/C(C)(C)[C@H](O)C[C@H]1O`, in data set [8], the INH entry was “Not Active”.
For `CC(=O)O[C@@H]1[C@@H](O)C(=O)/C(C)=C/C2=C[C@@H](C)[C@H](OC(C)=O)[C@]2(OC(C)=O)[C@H](OC(C)=O)/C(C)=C/CC1(C)C`, the INH entry in data set [8] is listed as “Not Active”.
Regarding `CC(=O)O[C@@H]1[C@@H](OC(C)=O)C(C)(C)C/C=C(\C)[C@@H](OC(C)=O)[C@]2(OC(C)=O)[C@@H](/C=C(\C)[C@@H]1OC(C)=O)[C@@H](OC(=O)c1ccccc1)[C@@H](C)[C@@H]2OC(C)=O`, the INH entry in data set [3] is “Active”.
`CC(=O)O/C1=C(\C)[C@H]2O[C@@](C)([C@@H](OC(C)=O)CC(C)(C)[C@H](OC(C)=O)[C@H]1OC(C)=O)[C@@H](OC(C)=O)[C@]1(OC(C)=O)[C@@H]2[C@@H](OC(=O)c2ccccc2)[C@@H](C)[C@@H]1OC(C)=O`: the IC50 in data set [1] and in data set [2] was > 150 µM each time. The values for the FC in data set [6] and in data set [7] were 3.07 and 1.81, respectively. Moreover, in data set [4], the INH result is “Active”.
In the case of `C/C1=C\[C@H]2[C@@H](OC(=O)c3ccccc3)[C@@H](C)[C@H](O)[C@]2(O)[C@H](O)[C@](C)(O)/C=C/C(C)(C)[C@H](O)C[C@H]1OC(=O)c1ccccc1`, the INH entry in data set [8] was “Not Active”.
With `CC(=O)O[C@@H]1CC(=O)/C(C)=C/[C@H]2C=C(C)C(=O)[C@]2(OC(C)=O)[C@H](O)[C@](C)(O)/C=C/C1(C)C`, in data set [8], the INH entry is “Not Active”.
For the compound `CC(=O)O[C@@H]1[C@@H](OC(C)=O)C(=O)/C(C)=C/[C@H]2[C@@H](OC(=O)c3ccccc3)[C@@H](C)[C@H](OC(C)=O)[C@]2(OC(C)=O)[C@H](OC(C)=O)[C@]2(C)O[C@H]2CC1(C)C`, the INH result in data set [3] is on record as “Active”.
In the case of `CC(=O)O/C1=C(\C)[C@@H](O)[C@H]2[C@@H](OC(=O)c3ccccc3)[C@@H](C)[C@H](OC(=O)c3ccccc3)[C@]2(OC(C)=O)[C@H](OC(C)=O)/C(C)=C/CC(C)(C)[C@H](OC(C)=O)[C@H]1OC(C)=O`, the half-inhibitory concentration (IC50) in data set [1] and in data set [2] was > 150 µM throughout. The FC was 2.78 in data set [6] and 1.37 in data set [7]. The INH result in data set [3] and in data set [4] was “Active” throughout.
As to `CC(=O)O[C@@H]1C[C@@H](OC(=O)c2ccccc2)/C(C)=C/[C@H]2[C@@H](OC(=O)c3ccccc3)[C@@H](C)[C@H](OC(=O)c3cccs3)[C@]2(OC(C)=O)[C@H](O)[C@](C)(O)/C=C/C1(C)C`, the IC50 in data set [1] and in data set [2] was > 150 µM in each case. For the same compound, the INH entry in data set [3] was “Active”.
For `CC(=O)O[C@@H]1C[C@@H](OC(=O)c2ccccc2)/C(C)=C/[C@H]2[C@@H](OC(=O)c3ccccc3)[C@@H](C)[C@H](O)[C@]2(OC(C)=O)[C@H](OC(C)=O)[C@](C)(O)/C=C/C1(C)C`, in data set [3], the INH entry is reported as “Active”.
In the case of `CC(=O)O/C1=C(\C)C(=O)[C@H]2[C@@H](OC(=O)c3ccccc3)[C@@H](C)[C@H](OC(C)=O)[C@]2(OC(C)=O)[C@H](OC(C)=O)/C(C)=C/CC(C)(C)[C@H](OC(C)=O)[C@H]1OC(C)=O`, the INH result in data set [3] and in data set [4] was “Active” in each case.
`CC(=O)O[C@@H]1[C@@H](OC(C)=O)C(=O)/C(C)=C/C2=C[C@@H](C)[C@H](OC(C)=O)[C@]2(OC(C)=O)[C@H](OC(C)=O)/C(C)=C/CC1(C)C`: in data set [8], the INH entry is “Not Active”.
Same read-out and setting: the entry for `C/C1=C\[C@H]2[C@@H](OC(=O)c3ccccc3)[C@@H](C)[C@H](O)[C@]2(O)[C@H](O)[C@](C)(O)/C=C/C(C)(C)[C@H](O)C[C@H]1O` is “Not Active”; for `CC(=O)O[C@@H]1C[C@@H](O)/C(C)=C/[C@H]2[C@@H](OC(=O)c3ccccc3)[C@@H](C)[C@H](O)[C@]2(OC(C)=O)[C@H](O)[C@](C)(O)/C=C/C1(C)C` it is “Not Active”.
Take `CC(=O)O/C1=C(\C)[C@@H](O)[C@H]2[C@@H](OC(=O)c3ccccc3)[C@@H](C)[C@H](OC(C)=O)[C@]2(OC(C)=O)[C@H](OC(C)=O)/C(C)=C/CC(C)(C)[C@H](OC(C)=O)[C@H]1OC(C)=O`: in data set [3], the INH entry was “Active”.
With `CC(=O)O[C@@H]1C[C@@H](OC(=O)c2ccccc2)/C(C)=C/[C@H]2[C@@H](OC(=O)c3ccccc3)[C@@H](C)[C@H](OC(C)=O)[C@]2(OC(C)=O)C(=O)[C@](C)(O)/C=C/C1(C)C`, the concentration for half-maximal inhibition (IC50) is > 150 µM in data set [1], > 100 µM in data set [5] and > 150 µM in data set [2]. In addition, the INH entry in data set [3] is listed as “Active”.
Consider `CC(=O)O/C1=C(\C)[C@@H](O)[C@H]2[C@@H](OC(=O)c3ccccc3)[C@@H](C)[C@H](O)[C@]2(O)[C@H](O)/C(C)=C/CC(C)(C)[C@H](OC(C)=O)[C@H]1OC(C)=O`, for which, in data set [8], the INH entry is “Not Active”.
For the compound `CC(=O)O[C@@H]1C[C@@H](OC(C)=O)C(C)(C)/C=C/[C@@](C)(O)[C@@H](O)[C@@]2(OC(C)=O)[C@@H](O)[C@H](C)[C@H](OC(=O)c3ccccc3)[C@@H]2/C=C/1C`, in data set [3], the INH entry is “Active”.
As to `CC(=O)O[C@@H]1C[C@@H](OC(=O)c2ccccc2)/C(C)=C/[C@H]2[C@@H](OC(=O)c3ccccc3)[C@@H](C)[C@H](OC(C)=O)[C@]2(OC(C)=O)[C@H](O)[C@](C)(O)/C=C/C1(C)C`, the values for the IC50 in data set [1] and in data set [2] were 93.3 µM and > 150 µM, respectively. For the same compound, the INH entry in data set [3] is reported as “Active”.
On to `CC(=O)O[C@@H]1C[C@@H](OC(=O)c2ccccc2)/C(C)=C/[C@H]2[C@@H](OC(=O)c3ccccc3)[C@@H](C)[C@H](OC(=O)c3ccccc3)[C@]2(OC(C)=O)[C@H](O)[C@](C)(O)/C=C/C1(C)C`, for which the IC50 in data set [1] is > 150 µM; in data set [2] it was 64.2 µM. The INH result in data set [3] and in data set [4] was “Active” throughout.
For the compound `CC(=O)O[C@@H]1C[C@@H](O)/C(C)=C/[C@H]2[C@@H](OC(=O)c3ccccc3)[C@@H](C)[C@H](O)[C@]2(OC(C)=O)[C@H](OC(=O)c2ccccc2)[C@](C)(O)/C=C/C1(C)C`, the INH entry in data set [3] is reported as “Active”.

For the origin of these results see ChEMBL document CHEMBL4431315, “Jatrophane Diterpenoids as Modulators of P-Glycoprotein-Dependent Multidrug Resistance (MDR): Advances of Structure-Activity Relationships and Discovery of Promising MDR Reversal Agents” (J Med Chem, 2016).
